Test results from ChEMBL document CHEMBL1140385, “Synthesis and antibacterial activity of 3-substituted-6-(3-ethyl-4-methylanilino)uracils” (J Med Chem, 2005).
In brackets after ≈: the same amount, converted by molar mass.

Tests used:
Format in all cases: functional
Enterococcus faecium [1] = assay: In vitro minimum inhibitory concentration against Enterococcus fecium upon incubation at 37 degree C for 16 to 24 hr by dissolving in DMSO (1%)
Outline: (§1)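 Broth microdilution (modified NCCLS M7-A4). Enterococci grown to log phase in brain-heart infusion broth, seeded at (3-7) × 10⁵ CFU/mL. Compounds 2-fold diluted from DMSO stocks, 20 to 1.25 µg/mL, final 1% DMSO, in duplicate. Incubated 37 °C, 16-24 h, with shaking. OD600 read.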

Enterococcus faecalis = assay: In vitro minimum inhibitory concentration against Enterococcus faecalis upon incubation at 37 degree C for 16 to 24 hr by dissolving in DMSO (1%)
Outline: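 Log-phase E. faecalis was grown in brain-heart infusion broth and seeded at (3-7) × 10^5 CFU/mL. Duplicate 2-fold dilutions ran from 20 to 1.25 µg/mL, final 1% DMSO. After 16-24 h at 37 °C with shaking, OD600 was read.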

Staphylococcus aureus [2] = assay: In vitro minimum inhibitory concentration against Staphylococcus aureus (Smith) upon incubation at 37 degree C for 16 to 24 hr by dissolving in DMSO (1%)
Enterococcus faecium [3] = assay: In vitro minimum inhibitory concentration against Vancomycin resistant Enterococci faecium upon incubation at 37 degree C for 16 to 24 hr by dissolving in DMSO (1%); outline: as §1
Staphylococcus aureus [4] = assay: In vitro minimum inhibitory concentration against Methicillin-resistant Staphylococcus aureus upon incubation at 37 degree C for 16 to 24 hr by dissolving in DMSO (1%)
Outline: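 Broth microdilution (modified NCCLS M7-A4). Staphylococci grown to log phase in Luria broth, seeded at (3-7) × 10⁵ CFU/mL. Compounds 2-fold diluted from DMSO stocks, 20 to 1.25 µg/mL, final 1% DMSO, in duplicate. Incubated 37 °C, 16-24 h, with shaking. OD600 read.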

Staphylococcus aureus [5] = assay: In vitro minimum inhibitory concentration against Staphylococcus aureus upon incubation at 37 degree C for 16 to 24 hr by dissolving in DMSO (1%)
Staphylococcus aureus [6] = assay: Serum effect on MIC against Staphylococcus aureus (Smith) as ratio of MIC value in presence and absence of 50% fetal calf serum
Outline: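 Broth microdilution MIC was repeated with 50% fetal calf serum added to the growth medium (LB for S. aureus, brain-heart infusion broth for E. faecalis). The inoculum was (3-7) × 10^5 CFU/mL in 1% DMSO, incubated at 37 °C for 16-24 h, and read by OD600. The serum effect is the MIC with serum relative to the MIC without serum.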

Bacillus subtilis = assay: In vitro minimum inhibitory concentration against Bacillus subtilis upon incubation at 37 degree C for 16 to 24 h

| SMILES | MIC (Enterococcus faecium [1]) [µg/mL] | MIC (Enterococcus faecalis) [µg/mL] | MIC (Staphylococcus aureus [2]) [µg/mL] | MIC (Enterococcus faecium [3]) [µg/mL] | MIC (Staphylococcus aureus [4]) [µg/mL] | MIC (Staphylococcus aureus [5]) [µg/mL] | MIC+/MIC- (Staphylococcus aureus [6]) | MIC (Bacillus subtilis) [µg/mL] |
| --- | --- | --- | --- | --- | --- | --- | --- | --- |
| CCc1cc(Nc2cc(=O)n(CCCCCN3CCc4c([nH]c5ccc(OC)cc45)C3)c(=O)[nH]2)ccc1C | 20 (≈ 38.8 µM) | > 20 | 10 (≈ 19.4 µM) | 5 (≈ 9.7 µM) | 10 (≈ 19.4 µM) |  |  |  |
| CCc1cc(Nc2cc(=O)n(CCCCCN3CC=C(c4ccc(F)cc4)CC3)c(=O)[nH]2)ccc1C | 7.5 (≈ 15.3 µM) | 7.5 (≈ 15.3 µM) | 7.5 (≈ 15.3 µM) | 5 (≈ 10.2 µM) | 7.5 (≈ 15.3 µM) | 10 (≈ 20.4 µM) |  |  |
| CCc1cc(Nc2cc(=O)n(CCCCOC(C)=O)c(=O)[nH]2)ccc1C | 5 (≈ 13.9 µM) | 5 (≈ 13.9 µM) |  | 5 (≈ 13.9 µM) | 5 (≈ 13.9 µM) |  |  |  |
| CCc1cc(Nc2cc(=O)n(CCCCCCCCO)c(=O)[nH]2)ccc1C | 2.5 (≈ 6.69 µM) |  |  | 2.5 (≈ 6.69 µM) |  |  | 21.3 |  |
| CCc1cc(Nc2cc(=O)n(CCCCN)c(=O)[nH]2)ccc1C.Cl | > 20 | > 20 | 10 |  | > 20 | 20 |  | 20 |
| CCc1cc(Nc2cc(=O)n(CCCCC#N)c(=O)[nH]2)ccc1C | 5 (≈ 15.3 µM) | 2.5 (≈ 7.66 µM) |  | 5 (≈ 15.3 µM) | 5 (≈ 15.3 µM) | 5 (≈ 15.3 µM) | 6 |  |
| CCc1cc(Nc2cc(=O)n(CC#CCO)c(=O)[nH]2)ccc1C | 10 (≈ 31.9 µM) | 10 (≈ 31.9 µM) |  | 10 (≈ 31.9 µM) | 10 (≈ 31.9 µM) | 10 (≈ 31.9 µM) |  |  |
| CCc1cc(Nc2cc(=O)n(CCOCCOCCO)c(=O)[nH]2)ccc1C | 10 (≈ 26.5 µM) | 10 (≈ 26.5 µM) | 10 (≈ 26.5 µM) | 5 (≈ 13.2 µM) | > 20 |  |  |  |
| CCc1cc(Nc2cc(=O)n(CCCCOC(=O)N3CCOCC3)c(=O)[nH]2)ccc1C | 5 (≈ 11.6 µM) | 5 (≈ 11.6 µM) | 5 (≈ 11.6 µM) | 5 (≈ 11.6 µM) | 10 (≈ 23.2 µM) |  |  |  |
| CCc1cc(Nc2cc(=O)n(CCCCCCO)c(=O)[nH]2)ccc1C | 5 (≈ 14.5 µM) | 2.5 (≈ 7.24 µM) |  |  | 5 (≈ 14.5 µM) | 5 (≈ 14.5 µM) | 8.7 |  |
| CCc1cc(Nc2cc(=O)n(CCCC(C)=O)c(=O)[nH]2)ccc1C | 5 (≈ 15.2 µM) | 5 (≈ 15.2 µM) | 2.5 (≈ 7.59 µM) | 2.5 (≈ 7.59 µM) | 5 (≈ 15.2 µM) |  |  |  |
| CCc1cc(Nc2cc(=O)n(CCCCNC(=O)CCl)c(=O)[nH]2)ccc1C | 10 (≈ 25.5 µM) | 5 (≈ 12.7 µM) | 5 (≈ 12.7 µM) | 5 (≈ 12.7 µM) | 10 (≈ 25.5 µM) |  |  |  |
| CCc1cc(Nc2cc(=O)n(CCCC(=O)O)c(=O)[nH]2)ccc1C | 20 (≈ 60.4 µM) | > 20 |  | 20 (≈ 60.4 µM) | > 20 | 20 (≈ 60.4 µM) |  |  |
| CCOC(=O)CCCCn1c(=O)cc(Nc2ccc(C)c(CC)c2)[nH]c1=O | < 1.25 | 5 (≈ 13.4 µM) |  | 2.5 (≈ 6.69 µM) | > 20 |  | >12.2 |  |
| CCc1cc(Nc2cc(=O)n(CCCCNC(=O)C3CC3)c(=O)[nH]2)ccc1C |  | 5 (≈ 13 µM) | 5 (≈ 13 µM) | 5 (≈ 13 µM) | 20 (≈ 52 µM) |  | 14.9 |  |
| CCOC(=O)CCCn1c(=O)cc(Nc2ccc(C)c(CC)c2)[nH]c1=O |  | 5 (≈ 13.9 µM) |  | 5 (≈ 13.9 µM) | 5 (≈ 13.9 µM) |  | 10 |  |
| CCc1cc(Nc2cc(=O)n(CCN3CCN(C(=O)c4ccccc4)CC3)c(=O)[nH]2)ccc1C | 5 (≈ 10.8 µM) | 10 (≈ 21.7 µM) | 10 (≈ 21.7 µM) | 5 (≈ 10.8 µM) | 10 (≈ 21.7 µM) |  |  |  |
| CCc1cc(Nc2cc(=O)n(CCCC(O)CO)c(=O)[nH]2)ccc1C (centres undefined) | 20 (≈ 57.6 µM) | 20 (≈ 57.6 µM) | 20 (≈ 57.6 µM) | 10 (≈ 28.8 µM) | > 20 |  |  |  |
| CCc1cc(Nc2cc(=O)n(CCCCNS(=O)(=O)c3cccs3)c(=O)[nH]2)ccc1C | 2.5 (≈ 5.4 µM) | 5 (≈ 10.8 µM) |  | 5 (≈ 10.8 µM) |  | > 20 | 13.7 |  |
| CCc1cc(Nc2cc(=O)n(CC(C)=O)c(=O)[nH]2)ccc1C | 10 (≈ 33.2 µM) | 20 (≈ 66.4 µM) | 10 (≈ 33.2 µM) | 20 (≈ 66.4 µM) | 10 (≈ 33.2 µM) |  |  |  |
